Measured values published in ChEMBL document CHEMBL1781989, “Novel β-carboline-tripeptide conjugates attenuate mesenteric ischemia/reperfusion injury in the rat” (2011).
Non-standard residues stand in square brackets, D forms with d. Residues, ends and D or L forms follow the SMILES beside them. Tpi = O=C(O)[C@@H]1Cc2c([nH]c3ccccc23)CN1

Tests used:
Type in all cases: functional
Mus musculus [1] = assay: Analgesic activity in ICR mouse assessed as increase in pain threshold at 0.15 mmol/kg, po after 30 mins by tail flick method (reference value: 5.03 +/- 10.26 %)
Mus musculus [2] = assay: Analgesic activity in ICR mouse assessed as increase in pain threshold at 0.15 mmol/kg, po after 150 mins by tail flick method (reference value: 9.02 +/- 12.19 %)
Mus musculus [3] = assay: Analgesic activity in ICR mouse assessed as increase in pain threshold at 0.15 mmol/kg, po after 90 mins by tail flick method (reference value: 7.53 +/- 11.54 %)
Mus musculus [4] = assay: Analgesic activity in ICR mouse assessed as increase in pain threshold at 0.15 mmol/kg, po after 180 mins by tail flick method (reference value: 8.75 +/- 9.73 %)
Mus musculus [5] = assay: Analgesic activity in ICR mouse assessed as increase in pain threshold at 0.15 mmol/kg, po after 120 mins by tail flick method (reference value: 8.09 +/- 13.28 %)
Mus musculus [6] = assay: Antiinflammatory activity in ICR mouse assessed as inhibition of xylene-induced ear edema at 0.15 mmol/kg, po administered 30 mins before xylene challenge measured after 2 hrs relative to control
Method in brief: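 Male ICR mice (20 ± 2 g), randomised to test, vehicle (CMC) and aspirin (10 mg/kg oral) groups. Test agents given orally as CMC suspension. After 30 min, 0.03 mL xylene applied to both faces of the right ear, left ear as control. At 2 h mice were killed and 7 mm ear punches weighed. Edema is the right-minus-left weight, and inhibition is taken against vehicle.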

Mus musculus [7] = assay: Analgesic activity in ICR mouse assessed as increase in pain threshold at 0.15 mmol/kg, po after 60 mins by tail flick method (reference value: 7.45 +/- 8.03 %)

Row | SMILES | Activity (Mus musculus [1]) [%] | Activity (Mus musculus [2]) [%] | Activity (Mus musculus [3]) [%] | Activity (Mus musculus [4]) [%] | Activity (Mus musculus [5]) [%] | inhibition in vivo at 150 µmol/kg (Mus musculus [6]) [%] | Activity (Mus musculus [7]) [%]
1 | C[C@@H](O)[C@H](NC(=O)[C@@H]1Cc2c([nH]c3ccccc23)CN1)C(=O)N[C@@H](Cc1ccccc1)C(=O)N[C@@H](Cc1c[nH]c2ccccc12)C(=O)O (H-[Tpi]TFW-OH) | 30.75 | 23.19 | 40.36 | 19.25 | 42.43 | 50.6 | 38.2
2 | O=C(O)[C@H](Cc1c[nH]c2ccccc12)NC(=O)[C@H](Cc1ccccc1)NC(=O)[C@@H]1CCCN1C(=O)[C@@H]1Cc2c([nH]c3ccccc23)CN1 (H-[Tpi]PFW-OH) | 23.17 | 25.05 | 21.35 | 15.68 | 18.79 | 47.3 | 49.74
3 | NC(=O)C[C@H](NC(=O)[C@@H]1Cc2c([nH]c3ccccc23)CN1)C(=O)N[C@@H](Cc1ccccc1)C(=O)N[C@@H](Cc1c[nH]c2ccccc12)C(=O)O (H-[Tpi]NFW-OH) | 21.24 | 22.12 | 34.56 | 19.45 | 39.25 | 55.8 | 45.23
4 | O=C(CNC(=O)[C@@H]1Cc2c([nH]c3ccccc23)CN1)N[C@@H](Cc1ccccc1)C(=O)N[C@@H](Cc1c[nH]c2ccccc12)C(=O)O (H-[Tpi]GFW-OH) | 10.36 | 22.37 | 46.45 | 14.36 | 49.09 | 37.5 | 40.78
5 | CC(=O)Oc1ccccc1C(=O)O [ASPIRIN] | 32.85 | 30.41 | 41.23 | 21.72 | 33.24 |  | 38.45
6 | O=C(O)[C@H](Cc1c[nH]c2ccccc12)NC(=O)[C@H](Cc1ccccc1)NC(=O)[C@H](Cc1c[nH]c2ccccc12)NC(=O)[C@@H]1Cc2c([nH]c3ccccc23)CN1 (H-[Tpi]WFW-OH) | 35.05 | 16.69 | 35.19 | 14.23 | 28.55 | 51.5 | 36.45
7 | CC(C)[C@H](NC(=O)[C@@H]1Cc2c([nH]c3ccccc23)CN1)C(=O)N[C@@H](Cc1ccccc1)C(=O)N[C@@H](Cc1c[nH]c2ccccc12)C(=O)O (H-[Tpi]VFW-OH) | 39.47 | 25.88 | 47.36 | 16.03 | 35.79 | 43.6 | 45.77
8 | O=C(O)[C@H](Cc1c[nH]c2ccccc12)NC(=O)[C@H](Cc1ccccc1)NC(=O)[C@H](CO)NC(=O)[C@@H]1Cc2c([nH]c3ccccc23)CN1 (H-[Tpi]SFW-OH) | 30.56 | 26.47 | 44.13 | 25.07 | 38.45 | 45.7 | 42.32
9 | NCCCC[C@H](N)C(=O)N[C@@H](Cc1ccccc1)C(=O)N[C@@H](Cc1c[nH]c2ccccc12)C(=O)O (H-Lys-Phe-Trp-OH) | 20.16 | 11.23 | 23.47 | 8.41 | 20.14 |  | 25.43
10 | CC(C)C[C@H](N)C(=O)N[C@@H](Cc1ccccc1)C(=O)N[C@@H](Cc1c[nH]c2ccccc12)C(=O)O (H-Leu-Phe-Trp-OH) | 25.38 | 9.77 | 20.13 | 7.98 | 18.92 |  | 28.79
